From ChEMBL document CHEMBL4706572, “Benzyl and benzoyl benzoic acid inhibitors of bacterial RNA polymerase-sigma factor interaction” (Eur J Med Chem, 2020)
≈ marks a conversion by molar mass, not a printed value. Calls of active or inactive are those of the source. The rule behind the calls is not given here.

Key:
Bacillus subtilis [1] = assay: Inhibition of GFP-fused RNAP subunit beta' interaction with sigma factor A in Bacillus subtilis BS1048 assessed as alteration in transcriptional complex localization by measuring diffusion of fluorescent signal into cytosol at 1 to 2 times MIC incubated for 15 mins by confocal microscopy; type: subcellular
How it was run: (§1)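 B. subtilis BS1048 (RpoC-GFP) grown from a single colony in LB at 37 °C to OD600 ~0.6. […] Cells mounted on 1.2% agarose under a coverslip and imaged by confocal microscopy with a 63×/1.3 oil objective for RNAP-GFP localization relative to the nucleoid.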

Staphylococcus aureus [2] = assay: Antibacterial activity against Staphylococcus aureus ATCC 29213 after 20 hrs by CLSI based-broth microdilution method; type: functional
How it was run: (§2)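 Broth microdilution in cation-adjusted Mueller-Hinton broth. Two-fold serial dilutions from 256 μg/mL down to 0.5 μg/mL. Inoculum approx. 5 × 10^5 CFU/mL. Incubated 20 h at 37 °C. MIC taken as the lowest concentration with no observable growth.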

Streptococcus pneumoniae = assay: Antibacterial activity against Streptococcus pneumoniae ATCC 49619 after 20 hrs by CLSI based-broth microdilution method; type: functional
How it was run: (§3)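 Streptococci tested in Brain Heart Infusion broth. Two-fold dilutions from 256 to 0.5 μg/mL, inoculum approx. 5 × 10^5 CFU/mL. Incubated 20 h at 37 °C. MIC is the lowest concentration without visible growth.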

Enterococcus faecalis = assay: Antibacterial activity against Enterococcus faecalis ATCC 19433 after 20 hrs by CLSI based-broth microdilution method; type: functional
How it was run: (§4)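 Broth microdilution MIC. Two-fold serial dilutions from 256 μg/mL down to 0.5 μg/mL. Inoculum approx. 5 × 10^5 CFU/mL. Read after 20 h at 37 °C. MIC is the lowest concentration with no observable growth.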

Clostridioides difficile [3] = assay: Antibacterial activity against Clostridium difficile ribotype 002 assessed as reduction in bacterial toxin B production at sub-inhibitory concentration incubated for 48 hrs under anaerobic condition by ELISA; type: functional, organism-based
How it was run: (§5)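 Incubated anaerobically at 37 °C for 48 h. Supernatants cleared at 10,000 × g for 2 min. TcdA and TcdB quantified by commercial ELISA, normalized to drug-free control. Duplicate, with technical and biological repeats.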

Staphylococcus aureus [4] = assay: Antibacterial activity against Staphylococcus aureus ATCC 25923 after 20 hrs by CLSI based-broth microdilution method; type: functional; how it was run: as §2
Clostridioides difficile [5] = assay: Antibacterial activity against Clostridium difficile ATCC 9689 assessed as reduction in bacterial toxin A production at sub-inhibitory concentration incubated for 48 hrs under anaerobic condition by ELISA; type: functional, organism-based; details: ATCC 9689 = DSM 1296; how it was run: as §5
Staphylococcus aureus [6] = assay: Inhibition of RNAP/sigma factor interaction in Staphylococcus aureus ATCC 29213 assessed as reduction in total protein level at 1/4 to 1/8 times MIC by fluorimetric method
Staphylococcus aureus [7] = assay: Inhibition of RNAP/sigma factor interaction in Staphylococcus aureus ATCC 29213 assessed as total DNA level at 1/4 to 1/8 times MIC by fluorimetric method
How it was run: (§6)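 S. aureus ATCC 29213 master culture started at OD600 0.1 at 37 °C with shaking at 175 rpm. At OD600 0.2 it was split and given compound or control at ¼ and ⅛ MIC, plus a drug-free culture. Cells harvested when the control reached OD600 0.6, with volumes normalized to OD600 0.6 equivalent. DNA and RNA measured by Qubit fluorometry, protein by BCA; triplicate.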

[8] = tested on: Staphylococcus epidermidis; assay: Antibacterial activity against Staphylococcus epidermidis ATCC 12228 after 20 hrs by CLSI based-broth microdilution method; type: functional; how it was run: as §2
Bacillus subtilis [9] = assay: Inhibition of GFP-fused RNAP subunit beta' interaction with sigma factor A in Bacillus subtilis BS1048 assessed as nucleoid delocalization at half MIC incubated for 15 mins by confocal microscopy; how it was run: as §1
Clostridioides difficile [10] = assay: Antibacterial activity against Clostridium difficile ribotype 002 assessed as reduction in bacterial toxin A production at sub-inhibitory concentration incubated for 48 hrs under anaerobic condition by ELISA; type: functional, organism-based; how it was run: as §5
Bacillus subtilis [11] = assay: Antibacterial activity against Bacillus subtilis BS1048 after 20 hrs by CLSI based broth microdilution method; type: functional; how it was run: as §4
[12] = Antibacterial activity against Staphylococcus saprophyticus ATCC 15305 after 20 hrs by CLSI based-broth microdilution method; type: functional, Staphylococcus saprophyticus subsp. saprophyticus; how it was run: as §2
Clostridioides difficile [13] = assay: Antibacterial activity against Clostridium difficile ATCC 9689 assessed as reduction in bacterial toxin B production at sub-inhibitory concentration incubated for 48 hrs under anaerobic condition by ELISA; type: functional, organism-based; details: ATCC 9689 = DSM 1296; how it was run: as §5
Staphylococcus aureus [14] = assay: Inhibition of RNAP/sigma factor interaction in Staphylococcus aureus ATCC 29213 assessed as reduction in total RNA level by fluorimetric method; how it was run: as §6
Clostridioides difficile [15] = assay: Antibacterial activity against Clostridium difficile ribotype 027 assessed as reduction in bacterial toxin A production at sub-inhibitory concentration incubated for 48 hrs under anaerobic condition by ELISA; type: functional, organism-based; how it was run: as §5
Clostridioides difficile [16] = assay: Antibacterial activity against Clostridium difficile ribotype 027 assessed as reduction in bacterial toxin B production at sub-inhibitory concentration incubated for 48 hrs under anaerobic condition by ELISA; type: functional, organism-based; how it was run: as §5
Streptococcus pyogenes = assay: Antibacterial activity against Streptococcus pyogenes ATCC 19615 after 20 hrs by CLSI based-broth microdilution method; type: functional; how it was run: as §3
Streptococcus agalactiae = assay: Antibacterial activity against Streptococcus agalactiae ATCC 12386 after 20 hrs by CLSI based-broth microdilution method; type: functional; how it was run: as §3

Structure (SMILES)	MIC (Staphylococcus aureus [2]) [mg/L]	MIC (Streptococcus pneumoniae) [mg/L]	MIC (Staphylococcus aureus [4]) [mg/L]	other results
O=C(O)c1ccc(C(F)(F)F)cc1C(=O)c1ccc(Sc2ccc(Cl)c(Cl)c2)c([N+](=O)[O-])c1	4 (≈ 7.75 µM)	2 (≈ 3.87 µM)	4 (≈ 7.75 µM)	inhibition (Bacillus subtilis [1]): Active; MIC (Enterococcus faecalis): 8 mg/L (≈ 15.5 µM); Activity (Clostridioides difficile [3]): Dose-dependent effect; Activity (Clostridioides difficile [5]): Dose-dependent effect; inhibition (Staphylococcus aureus [6]): Active; inhibition (Staphylococcus aureus [7]): inactive; MIC [8]: 0.5 mg/L (≈ 0.968 µM); inhibition (Bacillus subtilis [9]): Active; Activity (Clostridioides difficile [10]): Dose-dependent effect; MIC (Bacillus subtilis [11]): 2 mg/L (≈ 3.87 µM); MIC [12]: 1 mg/L (≈ 1.94 µM); Activity (Clostridioides difficile [13]): Dose-dependent effect; inhibition (Staphylococcus aureus [14]): Dose-dependent effect; Activity (Clostridioides difficile [15]): Dose-dependent effect; Activity (Clostridioides difficile [16]): Dose-dependent effect; MIC (Streptococcus pyogenes): 4 mg/L (≈ 7.75 µM); MIC (Streptococcus agalactiae): 4 mg/L (≈ 7.75 µM)
O=C(O)c1cc(C(F)(F)F)ccc1C(=O)c1ccc(Sc2ccc(Cl)c(Cl)c2)c([N+](=O)[O-])c1	8 (≈ 15.5 µM)	4 (≈ 7.75 µM)	16 (≈ 31 µM)	
O=C(O)c1ccccc1Cc1ccc(Sc2ccc(Cl)c(Cl)c2)c([N+](=O)[O-])c1	16 (≈ 36.8 µM)	16 (≈ 36.8 µM)	16 (≈ 36.8 µM)	
O=C(O)c1cc(Cl)ccc1C(=O)c1ccc(Sc2ccc(Cl)c(Cl)c2)c([N+](=O)[O-])c1	4 (≈ 8.29 µM)	8 (≈ 16.6 µM)	8 (≈ 16.6 µM)	
COc1ccccc1Cc1ccc(Sc2ccc(Cl)c(Cl)c2)c([N+](=O)[O-])c1	> 256	> 256	> 256	
O=C(O)c1ccc(Cl)cc1Cc1ccc(Sc2ccc(Cl)c(Cl)c2)c([N+](=O)[O-])c1	8 (≈ 17.1 µM)	2 (≈ 4.27 µM)	8 (≈ 17.1 µM)	
COc1ccc(C(=O)O)c(C(=O)c2ccc(Sc3ccc(Cl)c(Cl)c3)c([N+](=O)[O-])c2)c1	8 (≈ 16.7 µM)	8 (≈ 16.7 µM)	16 (≈ 33.5 µM)	
O=C(O)c1cc(C(F)(F)F)ccc1Cc1ccc(Sc2ccc(Cl)c(Cl)c2)c([N+](=O)[O-])c1	8 (≈ 15.9 µM)	2 (≈ 3.98 µM)		
CCc1c(Cl)c(O)c(Cl)c(O)c1C(=O)O[C@H]1[C@H](O)[C@H](OC)[C@H](OC/C2=C\C=C\C[C@H](O)/C(C)=C/[C@H](CC)[C@@H](O[C@@H]3OC(C)(C)[C@@H](OC(=O)C(C)C)[C@H](O)[C@@H]3O)/C(C)=C/C(C)=C/C[C@@H]([C@@H](C)O)OC2=O)O[C@@H]1C				Activity (Clostridioides difficile [3]): Dose-dependent effect; Activity (Clostridioides difficile [5]): Dose-dependent effect; Activity (Clostridioides difficile [10]): Dose-dependent effect; Activity (Clostridioides difficile [13]): Dose-dependent effect; Activity (Clostridioides difficile [15]): Dose-dependent effect; Activity (Clostridioides difficile [16]): Dose-dependent effect
O=C(O)c1cccc(C(=O)c2ccc(Sc3ccc(Cl)c(Cl)c3)c([N+](=O)[O-])c2)c1	32 (≈ 71.4 µM)	> 256	> 256	
COc1ccc(C(=O)O)c(Cc2ccc(Sc3ccc(Cl)c(Cl)c3)c([N+](=O)[O-])c2)c1	8 (≈ 17.2 µM)	8 (≈ 17.2 µM)	16 (≈ 34.5 µM)	
COc1ccccc1C(=O)c1ccc(Sc2ccc(Cl)c(Cl)c2)c([N+](=O)[O-])c1	> 256	> 256	> 256	
